What was measured:
[1] = target: T1, Alpha-1A adrenergic receptor (Homo sapiens, UniProt P35348); assay: Binding affinity was determined on human cloned Alpha-1A adrenoceptor
T1 sequence (P35348 whole entry): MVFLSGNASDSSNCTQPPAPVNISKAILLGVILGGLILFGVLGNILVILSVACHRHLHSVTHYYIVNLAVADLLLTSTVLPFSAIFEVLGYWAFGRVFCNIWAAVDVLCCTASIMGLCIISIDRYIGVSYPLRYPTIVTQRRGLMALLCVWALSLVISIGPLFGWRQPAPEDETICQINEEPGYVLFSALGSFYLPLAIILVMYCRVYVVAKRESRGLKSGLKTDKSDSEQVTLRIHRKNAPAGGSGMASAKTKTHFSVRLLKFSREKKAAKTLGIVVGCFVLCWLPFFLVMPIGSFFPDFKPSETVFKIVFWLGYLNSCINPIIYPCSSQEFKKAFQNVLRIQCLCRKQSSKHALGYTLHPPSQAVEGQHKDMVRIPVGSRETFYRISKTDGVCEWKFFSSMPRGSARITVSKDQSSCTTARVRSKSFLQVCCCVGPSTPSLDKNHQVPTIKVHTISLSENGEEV
Summary of the method: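 Membranes from CHO cells stably expressing each human α1-adrenoceptor subtype, incubated in 50 mM Tris pH 7.4 with 0.2 nM [3H]prazosin and competing drugs (1 pM–10 µM), 30 min at 25 °C. Nonspecific binding with 10 µM phentolamine. Stopped with ice-cold Tris and filtration through 0.2% PEI-pretreated filters.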

[2] = target: D(2) dopamine receptor (Rattus norvegicus, UniProt P61169); assay: Binding affinity towards dopamine receptor D2 in rat striatal membranes; type: cell membranes, Striatum, Membrane
Chain of D(2) dopamine receptor (P61169 whole entry): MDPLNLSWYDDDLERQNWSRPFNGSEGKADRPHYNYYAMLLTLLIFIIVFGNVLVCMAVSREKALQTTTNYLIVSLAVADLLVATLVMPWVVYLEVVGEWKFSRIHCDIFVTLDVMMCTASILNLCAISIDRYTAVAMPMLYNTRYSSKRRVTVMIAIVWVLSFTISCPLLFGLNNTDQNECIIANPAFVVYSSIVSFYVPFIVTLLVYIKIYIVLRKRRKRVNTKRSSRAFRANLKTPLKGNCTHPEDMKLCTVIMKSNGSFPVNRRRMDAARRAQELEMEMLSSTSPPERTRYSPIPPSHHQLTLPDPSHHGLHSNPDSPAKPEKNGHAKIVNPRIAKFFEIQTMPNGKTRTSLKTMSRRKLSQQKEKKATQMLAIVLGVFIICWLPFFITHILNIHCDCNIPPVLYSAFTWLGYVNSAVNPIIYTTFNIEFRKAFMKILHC

[3] = target: T2, 5-hydroxytryptamine receptor 1A (Rattus norvegicus, UniProt P19327); assay: Binding was determined on 5-hydroxytryptamine 1A receptor in rat hippocampal membranes; type: cell membranes, Hippocampus
T2 sequence (P19327 whole entry): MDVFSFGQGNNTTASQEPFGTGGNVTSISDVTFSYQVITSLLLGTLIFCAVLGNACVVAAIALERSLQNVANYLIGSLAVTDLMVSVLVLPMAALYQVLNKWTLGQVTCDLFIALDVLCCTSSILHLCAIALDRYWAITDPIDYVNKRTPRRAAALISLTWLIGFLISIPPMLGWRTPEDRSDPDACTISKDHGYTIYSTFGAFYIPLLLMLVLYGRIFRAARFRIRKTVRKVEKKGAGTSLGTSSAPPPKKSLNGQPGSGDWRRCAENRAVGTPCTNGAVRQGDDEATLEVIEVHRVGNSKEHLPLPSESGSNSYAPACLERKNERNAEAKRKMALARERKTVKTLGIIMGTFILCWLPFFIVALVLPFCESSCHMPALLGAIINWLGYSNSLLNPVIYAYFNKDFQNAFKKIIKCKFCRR
Summary of the method: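 Hippocampus from male Wistar Hannover rats, homogenized in 50 mM Tris pH 7.6, washed, and preincubated 10 min at 37 °C. Ki given as mean ± SEM.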

[4] = target: T3, 5-hydroxytryptamine receptor 1A (Homo sapiens, UniProt P08908); assay: Binding affinity on human cloned 5-hydroxytryptamine 1A receptor transfected in human cell lines(He La)
T3 sequence (P08908 whole entry): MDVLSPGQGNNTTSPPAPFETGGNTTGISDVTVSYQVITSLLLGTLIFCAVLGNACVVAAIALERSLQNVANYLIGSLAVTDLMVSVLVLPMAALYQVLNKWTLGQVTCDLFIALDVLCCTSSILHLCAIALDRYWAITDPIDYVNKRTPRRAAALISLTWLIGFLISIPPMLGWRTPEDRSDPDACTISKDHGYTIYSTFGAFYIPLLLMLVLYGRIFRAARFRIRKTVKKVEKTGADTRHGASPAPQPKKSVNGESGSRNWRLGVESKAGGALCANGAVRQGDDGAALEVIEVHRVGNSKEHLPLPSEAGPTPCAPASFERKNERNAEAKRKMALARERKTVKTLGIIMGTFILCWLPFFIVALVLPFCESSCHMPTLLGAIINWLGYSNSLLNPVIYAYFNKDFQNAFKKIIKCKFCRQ
Summary of the method: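 HeLa cells stably expressing human 5-HT1A (genomic clone G-21), grown in DMEM with 10% FCS. […] Nonspecific binding with 10 µM 5-HT. Filtration through PEI-pretreated filters.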

Compound | Ki [1] [nM] | Ki [2] [nM] | Ki [3] [nM] | Ki [4] [nM]
COc1cccc2c1CCCC2CCCN1CCN(c2ccccn2)CC1 (configuration not stated) | 0.33 | 117 | 0.48 | 
COc1cccc2c(CCCN3CCN(c4ccccn4)CC3)cccc12 | 1.62 | 450 | 0.38 | 3
COc1cccc(C2CCC(N3CCN(c4ccccn4)CC3)CC2)c1 (trans isomer) | 33 | 2190 | 0.028 | 0.2
COc1cccc2c(CCCNCCOc3ccccn3)cccc12 | 14.6 | 378 | 0.19 | 0.86
COc1cccc2c1CCCC2CCCNCCOc1ccccn1 (configuration not stated) | 0.55 | > 850 | 0.54 | 0.23
COc1cccc(C2CCC(NCCOc3ccccn3)CC2)c1 (stereo in doubt) | 201 | 586 | 17 | 3.77
COc1cccc(C2CCC(N3CCN(c4ccccc4OC)CC3)CC2)c1 (stereo in doubt; trans) | 4.98 | 60 | 0.02 | 0.21
